From ChEMBL document CHEMBL5653631, “A Potent and Selective ULK1 Inhibitor Suppresses Autophagy and Sensitizes Cancer Cells to Nutrient Stress” (iScience, 2018)
Values belong to the compound of their own block, whether it stands above or below them.

How the values were obtained:
[1] = biological target: T1, Serine/threonine-protein kinase 17B (Homo sapiens) (UniProt O94768); experiment: Inhibition of human recombinant DRAK2 at 500 nM related to control ULK1
T1 sequence (whole entry): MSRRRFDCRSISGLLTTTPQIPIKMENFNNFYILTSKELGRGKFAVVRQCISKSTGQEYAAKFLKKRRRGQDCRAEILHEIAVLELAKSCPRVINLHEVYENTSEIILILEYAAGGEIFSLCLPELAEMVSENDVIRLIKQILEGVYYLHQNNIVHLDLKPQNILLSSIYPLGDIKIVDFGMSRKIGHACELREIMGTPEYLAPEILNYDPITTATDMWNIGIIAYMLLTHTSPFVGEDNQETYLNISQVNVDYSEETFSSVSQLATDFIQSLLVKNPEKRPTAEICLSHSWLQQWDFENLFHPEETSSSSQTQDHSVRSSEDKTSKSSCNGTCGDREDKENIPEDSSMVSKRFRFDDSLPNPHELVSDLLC

[2] = biological target: Mitogen-activated protein kinase kinase kinase 10 (Homo sapiens) (UniProt Q02779); experiment: Inhibition of human recombinant MLK2 at 500 nM in presence of ATP by radiometric assay relative to control
Mitogen-activated protein kinase kinase kinase 10 (Homo sapiens), sequence (Q02779 whole entry, looked up): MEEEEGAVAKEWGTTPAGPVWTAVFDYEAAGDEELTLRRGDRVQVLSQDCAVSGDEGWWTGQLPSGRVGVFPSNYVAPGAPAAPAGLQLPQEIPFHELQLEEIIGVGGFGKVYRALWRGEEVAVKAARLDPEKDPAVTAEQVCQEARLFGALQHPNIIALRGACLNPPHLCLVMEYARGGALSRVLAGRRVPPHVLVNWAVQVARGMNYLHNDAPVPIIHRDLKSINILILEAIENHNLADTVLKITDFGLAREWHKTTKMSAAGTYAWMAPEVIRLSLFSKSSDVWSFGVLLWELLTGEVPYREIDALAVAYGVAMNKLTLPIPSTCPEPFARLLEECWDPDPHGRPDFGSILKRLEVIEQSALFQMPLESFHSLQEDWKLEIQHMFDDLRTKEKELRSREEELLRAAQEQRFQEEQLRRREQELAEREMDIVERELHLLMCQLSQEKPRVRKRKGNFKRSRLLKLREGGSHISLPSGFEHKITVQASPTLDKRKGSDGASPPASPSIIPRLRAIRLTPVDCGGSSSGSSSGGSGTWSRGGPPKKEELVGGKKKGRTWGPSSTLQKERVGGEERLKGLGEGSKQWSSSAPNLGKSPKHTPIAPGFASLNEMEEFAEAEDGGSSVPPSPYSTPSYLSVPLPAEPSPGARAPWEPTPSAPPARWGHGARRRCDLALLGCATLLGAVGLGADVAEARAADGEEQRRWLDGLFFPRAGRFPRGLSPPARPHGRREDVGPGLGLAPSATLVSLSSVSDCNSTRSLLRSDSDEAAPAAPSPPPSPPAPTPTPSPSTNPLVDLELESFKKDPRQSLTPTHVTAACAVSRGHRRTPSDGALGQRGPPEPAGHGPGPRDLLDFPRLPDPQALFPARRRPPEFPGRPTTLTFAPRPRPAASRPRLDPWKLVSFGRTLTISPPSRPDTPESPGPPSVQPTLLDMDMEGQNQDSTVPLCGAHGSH

[3] = biological target: Cyclin-dependent kinase 3 (Homo sapiens) (UniProt Q00526); experiment: Inhibition of human recombinant CDK3 at 500 nM in presence of ATP by radiometric assay relative to control
Cyclin-dependent kinase 3 (Homo sapiens), sequence (Q00526 whole entry, looked up): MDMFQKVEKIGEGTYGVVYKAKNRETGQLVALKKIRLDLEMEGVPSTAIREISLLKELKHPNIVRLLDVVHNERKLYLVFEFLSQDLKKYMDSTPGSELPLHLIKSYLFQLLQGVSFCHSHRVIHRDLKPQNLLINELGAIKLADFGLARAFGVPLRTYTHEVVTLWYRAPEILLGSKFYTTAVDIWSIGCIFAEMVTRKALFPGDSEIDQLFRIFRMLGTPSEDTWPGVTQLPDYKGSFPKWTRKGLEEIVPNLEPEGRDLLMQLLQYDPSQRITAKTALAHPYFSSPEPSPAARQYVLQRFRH

[4] = biological target: T2, G protein-coupled receptor kinase 3 (Homo sapiens) (UniProt P35626); experiment: Inhibition of human recombinant BARK2 at 15 nM in presence of ATP by radiometric assay relative to control
T2 sequence (whole entry): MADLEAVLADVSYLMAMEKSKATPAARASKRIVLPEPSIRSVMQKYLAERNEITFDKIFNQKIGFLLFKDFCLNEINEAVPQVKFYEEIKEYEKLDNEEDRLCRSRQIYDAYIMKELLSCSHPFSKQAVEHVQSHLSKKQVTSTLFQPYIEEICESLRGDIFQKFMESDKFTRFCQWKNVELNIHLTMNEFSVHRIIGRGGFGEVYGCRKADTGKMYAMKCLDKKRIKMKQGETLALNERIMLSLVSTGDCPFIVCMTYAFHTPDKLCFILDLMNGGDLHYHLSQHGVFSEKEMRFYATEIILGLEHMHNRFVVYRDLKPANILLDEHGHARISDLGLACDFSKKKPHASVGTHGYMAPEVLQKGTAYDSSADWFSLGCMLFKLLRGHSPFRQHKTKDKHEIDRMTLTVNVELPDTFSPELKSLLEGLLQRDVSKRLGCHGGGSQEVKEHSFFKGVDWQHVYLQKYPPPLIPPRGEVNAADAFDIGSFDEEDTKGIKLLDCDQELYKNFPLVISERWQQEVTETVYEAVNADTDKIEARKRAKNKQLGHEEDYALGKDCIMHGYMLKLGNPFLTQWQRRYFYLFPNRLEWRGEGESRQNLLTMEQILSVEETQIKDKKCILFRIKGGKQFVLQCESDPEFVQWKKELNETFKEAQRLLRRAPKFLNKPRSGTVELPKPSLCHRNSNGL
Summary of the method: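 Part of a radiometric in vitro activity panel of 327 recombinant human kinases. Each kinase was tested in duplicate at one inhibitor concentration. Activity remaining was expressed as a percentage of the vehicle control, and percent inhibition was taken as 100 minus that value.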

[5] = biological target: DNA-PK/Ku70/Ku85 (Homo sapiens) (UniProt P78527+P12956+P13010); experiment: Inhibition of human recombinant DNAPK at 15 nM related to control ULK1; type: protein-complex assay
[6] = biological target: Death-associated protein kinase 2 (Homo sapiens) (UniProt Q9UIK4); experiment: Inhibition of human recombinant DAPK2 at 15 nM related to control ULK1
Death-associated protein kinase 2 (Homo sapiens), sequence (Q9UIK4 whole entry, looked up): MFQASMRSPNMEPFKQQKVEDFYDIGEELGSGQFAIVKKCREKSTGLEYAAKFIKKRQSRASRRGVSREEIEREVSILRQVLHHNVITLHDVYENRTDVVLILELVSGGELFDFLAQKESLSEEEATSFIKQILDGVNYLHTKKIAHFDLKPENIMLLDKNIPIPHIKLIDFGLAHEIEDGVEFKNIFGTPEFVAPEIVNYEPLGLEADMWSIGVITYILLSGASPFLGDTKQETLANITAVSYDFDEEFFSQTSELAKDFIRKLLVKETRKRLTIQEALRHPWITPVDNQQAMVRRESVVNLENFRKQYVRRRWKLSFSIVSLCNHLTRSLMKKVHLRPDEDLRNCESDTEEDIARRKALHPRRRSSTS

[7] = biological target: Serine/threonine-protein kinase PAK 1 (Homo sapiens) (UniProt Q13153); experiment: Inhibition of human recombinant PAK1 at 15 nM related to control ULK1
Serine/threonine-protein kinase PAK 1 (Homo sapiens), sequence (Q13153 whole entry, looked up): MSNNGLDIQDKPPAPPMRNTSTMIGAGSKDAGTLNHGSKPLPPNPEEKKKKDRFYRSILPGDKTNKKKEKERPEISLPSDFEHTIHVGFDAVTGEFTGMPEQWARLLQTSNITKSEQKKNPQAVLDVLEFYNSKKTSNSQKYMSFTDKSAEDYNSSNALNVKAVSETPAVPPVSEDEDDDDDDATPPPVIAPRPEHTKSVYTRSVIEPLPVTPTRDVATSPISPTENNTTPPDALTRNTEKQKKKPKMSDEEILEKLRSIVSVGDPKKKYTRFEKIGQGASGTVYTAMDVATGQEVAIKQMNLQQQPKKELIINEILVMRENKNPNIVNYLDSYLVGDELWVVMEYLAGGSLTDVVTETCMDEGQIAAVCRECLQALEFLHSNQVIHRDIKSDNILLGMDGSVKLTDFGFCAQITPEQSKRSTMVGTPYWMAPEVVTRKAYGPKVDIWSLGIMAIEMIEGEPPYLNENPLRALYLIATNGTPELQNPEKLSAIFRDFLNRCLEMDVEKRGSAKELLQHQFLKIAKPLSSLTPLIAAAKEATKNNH

[8] = biological target: ALK tyrosine kinase receptor (Homo sapiens) (UniProt Q9UM73); experiment: Inhibition of human recombinant ALK at 40 nM in presence of ATP by radiometric assay relative to control
ALK tyrosine kinase receptor (Homo sapiens), sequence (Q9UM73 19-1620 limits assumed): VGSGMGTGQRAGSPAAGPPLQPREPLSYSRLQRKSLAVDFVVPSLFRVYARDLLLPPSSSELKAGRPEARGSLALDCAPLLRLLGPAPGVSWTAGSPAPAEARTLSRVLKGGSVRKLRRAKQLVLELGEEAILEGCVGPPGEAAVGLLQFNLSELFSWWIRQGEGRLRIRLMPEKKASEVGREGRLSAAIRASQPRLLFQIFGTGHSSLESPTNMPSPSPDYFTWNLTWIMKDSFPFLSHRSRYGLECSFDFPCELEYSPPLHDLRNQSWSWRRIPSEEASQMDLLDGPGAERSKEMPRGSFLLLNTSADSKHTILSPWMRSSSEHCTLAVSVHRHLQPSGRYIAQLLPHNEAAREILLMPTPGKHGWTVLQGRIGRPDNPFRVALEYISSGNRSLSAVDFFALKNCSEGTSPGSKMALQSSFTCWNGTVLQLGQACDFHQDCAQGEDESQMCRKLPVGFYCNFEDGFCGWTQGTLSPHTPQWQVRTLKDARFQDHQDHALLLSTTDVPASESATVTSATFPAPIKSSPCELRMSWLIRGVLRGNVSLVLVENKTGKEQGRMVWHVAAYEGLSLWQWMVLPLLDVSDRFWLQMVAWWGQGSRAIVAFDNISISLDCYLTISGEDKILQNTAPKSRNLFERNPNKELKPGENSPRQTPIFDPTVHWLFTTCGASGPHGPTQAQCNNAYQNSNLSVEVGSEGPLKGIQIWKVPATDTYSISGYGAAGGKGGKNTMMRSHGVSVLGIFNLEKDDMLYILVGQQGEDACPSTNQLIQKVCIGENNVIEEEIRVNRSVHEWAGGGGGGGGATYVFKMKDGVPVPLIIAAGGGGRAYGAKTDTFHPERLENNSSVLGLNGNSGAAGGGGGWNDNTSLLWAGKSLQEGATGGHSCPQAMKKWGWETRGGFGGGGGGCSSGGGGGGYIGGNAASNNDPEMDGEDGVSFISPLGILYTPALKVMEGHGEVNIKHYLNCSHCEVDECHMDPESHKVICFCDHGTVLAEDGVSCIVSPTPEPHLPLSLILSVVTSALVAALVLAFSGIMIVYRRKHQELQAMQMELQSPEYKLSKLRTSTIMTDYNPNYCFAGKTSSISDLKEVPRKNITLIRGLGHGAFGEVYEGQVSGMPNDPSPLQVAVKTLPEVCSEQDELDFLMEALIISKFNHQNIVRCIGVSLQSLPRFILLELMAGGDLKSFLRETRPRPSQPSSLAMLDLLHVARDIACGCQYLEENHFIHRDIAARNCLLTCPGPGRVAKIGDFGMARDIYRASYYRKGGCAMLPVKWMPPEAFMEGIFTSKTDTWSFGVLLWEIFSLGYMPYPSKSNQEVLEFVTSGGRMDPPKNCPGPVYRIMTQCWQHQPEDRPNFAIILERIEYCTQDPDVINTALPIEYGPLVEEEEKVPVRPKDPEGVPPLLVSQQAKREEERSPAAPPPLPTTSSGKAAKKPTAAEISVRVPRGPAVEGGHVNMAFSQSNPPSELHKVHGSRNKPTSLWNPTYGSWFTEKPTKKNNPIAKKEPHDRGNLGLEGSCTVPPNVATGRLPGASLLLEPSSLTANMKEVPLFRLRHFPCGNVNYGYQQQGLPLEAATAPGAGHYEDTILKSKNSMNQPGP
Summary of the method: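 Panel of 327 recombinant human kinases in radiometric activity assays, each screened in duplicate at a single inhibitor concentration; percent activity remaining relative to vehicle control, percent inhibition taken as 100 minus activity remaining.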

[9] = biological target: cAMP-dependent protein kinase catalytic subunit alpha (Homo sapiens) (UniProt P17612); experiment: Inhibition of human recombinant PKACalpha at 40 nM in presence of ATP by radiometric assay relative to control
[10] = biological target: T3, Activin receptor type-1 (Homo sapiens) (UniProt Q04771); experiment: Inhibition of human recombinant ALK2 at 40 nM in presence of ATP by radiometric assay relative to control
T3 sequence (whole entry): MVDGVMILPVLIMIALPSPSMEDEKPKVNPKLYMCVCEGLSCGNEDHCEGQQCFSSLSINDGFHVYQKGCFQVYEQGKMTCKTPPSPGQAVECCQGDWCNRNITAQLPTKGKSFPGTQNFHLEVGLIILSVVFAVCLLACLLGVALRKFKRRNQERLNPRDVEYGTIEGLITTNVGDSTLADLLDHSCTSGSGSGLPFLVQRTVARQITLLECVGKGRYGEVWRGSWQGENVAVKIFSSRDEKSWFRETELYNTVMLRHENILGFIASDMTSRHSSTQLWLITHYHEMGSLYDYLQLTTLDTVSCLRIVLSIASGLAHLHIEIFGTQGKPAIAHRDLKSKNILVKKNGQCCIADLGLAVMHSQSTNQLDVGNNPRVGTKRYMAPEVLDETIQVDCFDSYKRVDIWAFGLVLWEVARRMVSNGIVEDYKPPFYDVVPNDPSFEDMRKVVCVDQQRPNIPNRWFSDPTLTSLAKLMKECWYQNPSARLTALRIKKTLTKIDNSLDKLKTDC
Summary of the method: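 Panel of 327 recombinant human kinases, each assayed in vitro by radiometric activity assay in duplicate at a single inhibitor concentration per compound, chosen with reference to its ULK1 inhibition. Activity remaining was expressed as percent of vehicle control, and percent inhibition was calculated as 100 minus percent activity remaining.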

[11] = biological target: MAP kinase-activated protein kinase 3 (Homo sapiens) (UniProt Q16644); experiment: Inhibition of human recombinant MAPKAPK3 at 40 nM related to control ULK1
MAP kinase-activated protein kinase 3 (Homo sapiens), sequence (Q16644 whole entry, looked up): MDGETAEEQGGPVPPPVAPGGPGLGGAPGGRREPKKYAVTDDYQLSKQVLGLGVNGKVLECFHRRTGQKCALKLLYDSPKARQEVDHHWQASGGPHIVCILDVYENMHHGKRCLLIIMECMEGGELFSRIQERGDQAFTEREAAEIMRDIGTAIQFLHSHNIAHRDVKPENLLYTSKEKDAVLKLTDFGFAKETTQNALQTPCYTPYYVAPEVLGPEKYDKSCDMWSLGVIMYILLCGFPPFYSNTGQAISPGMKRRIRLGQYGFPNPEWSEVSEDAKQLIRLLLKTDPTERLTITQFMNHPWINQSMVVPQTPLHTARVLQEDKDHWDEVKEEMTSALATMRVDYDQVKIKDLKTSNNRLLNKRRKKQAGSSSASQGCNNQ

fold change (FC) [1]: 0.08
inhibition [2]: 70%
inhibition [3]: 1%
Structure (SMILES): CNC(=O)c1ccccc1Oc1nc(Nc2cc(OC)c(OC)c(OC)c2)ncc1Br

inhibition [4]: 0%
fold change (FC) [5]: 0
fold change (FC) [7]: 0
Structure (SMILES): CC(C)[C@H](NC(=O)c1cc(-c2cnn3cc(-c4ccc(OCCN5CCCCC5)cc4)cnc23)cs1)C(F)(F)F
fold change (FC) [6]: 0.07

inhibition [8]: 0%
inhibition [9]: 0%
inhibition [10]: 56%
fold change (FC) [11]: 0
Structure (SMILES): O=C(N[C@@H](C1CC1)C(F)(F)F)c1cc(-c2cnn3cc(-c4ccc(F)cc4)cnc23)cs1
